Results as given in ChEMBL document CHEMBL4177758, “Rational Drug Design of Topically Administered Caspase 1 Inhibitors for the Treatment of Inflammatory Acne” (J Med Chem, 2018).
≈ marks a conversion by molar mass, not a printed value. Calls of active or inactive are those of the source. No cut-off for these calls is given here.

Columns and labels:
Caspase-1 (Homo sapiens) [1] = molecular target: T1, Caspase-1 (Homo sapiens) (UniProt P29466); assay: Pseudoirreversible inhibition of human recombinant caspase-1 using AC-WEHD-AMC as substrate at 10 times IC50 preincubated for 1 hr followed by 100 fold dilution with substrate measured for 2 hrs by fluorescence assay
T1 sequence (whole entry): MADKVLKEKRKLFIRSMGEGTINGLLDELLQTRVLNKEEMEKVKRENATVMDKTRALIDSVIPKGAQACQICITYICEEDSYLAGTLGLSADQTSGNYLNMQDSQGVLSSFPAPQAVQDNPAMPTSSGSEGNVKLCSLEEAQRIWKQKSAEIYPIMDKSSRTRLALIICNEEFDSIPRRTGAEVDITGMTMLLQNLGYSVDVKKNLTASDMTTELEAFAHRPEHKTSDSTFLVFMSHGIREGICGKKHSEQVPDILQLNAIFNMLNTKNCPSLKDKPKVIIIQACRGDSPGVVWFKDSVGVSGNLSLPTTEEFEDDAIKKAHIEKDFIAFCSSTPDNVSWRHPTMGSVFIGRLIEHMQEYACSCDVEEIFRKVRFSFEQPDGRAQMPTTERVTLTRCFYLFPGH
Procedure, shortened: (§1)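 Jump dilution using the caspase-1 assay reagents. A 100X enzyme solution is preincubated 1 h with inhibitor at its IC90 (1% DMSO), then diluted 100-fold into Ac-WEHD-AMC at Km. AMC formation is recorded continuously for 2 h. The progress-curve slope is normalized to the DMSO control: about 90% indicates reversible, about 10% pseudo-irreversible.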

Caspase-1 [2] = molecular target: T2, Caspase-1 (Homo sapiens, UniProt P29466); assay: Inhibition of human recombinant caspase-1 using AC-WEHD-AMC as substrate at Km after 20 mins by fluorescence assay
T2 sequence (P29466 whole entry): T1 sequence (whole entry)

Caspase-1 [3] = molecular target: T2, Caspase-1; assay: Inhibition of human recombinant caspase-1 using AC-WEHD-AMC as substrate at 20 times Km after 20 mins by fluorescence assay
Procedure, shortened: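 Human recombinant caspase-1 in pH 7.4 HEPES buffer (100 mM NaCl, 0.1% CHAPS, 1 mM EDTA, 10% glycerol, 10 mM DTT) with Ac-WEHD-AMC at 200 μM final. Compounds tested at 10 000–0.04 nM in 1% DMSO. Enzyme level is set to convert under 20% of substrate in 20 min at room temperature. Free AMC read at ex 340/em 450 nm; IC50 from a four-parameter logistic fit.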

Caspase-1 (Homo sapiens) [4] = molecular target: T1, Caspase-1 (Homo sapiens); assay: Reversible inhibition of human recombinant caspase-1 using AC-WEHD-AMC as substrate at 10 times IC50 preincubated for 1 hr followed by 100 fold dilution with substrate measured for 2 hrs by fluorescence assay; procedure, shortened: as §1
[5] = Intrinsic clearance in human epidermal keratinocyte S9 fraction assessed per mg of protein; assay type: ADME
[6] = Aqueous solubility of the compound in pH 7.4 buffered water after 24 hrs; assay type: physicochemical
Procedure, shortened: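 Semi-thermodynamic protocol: a mixture made from a 10 mM DMSO stock is diluted into pH 7.4 buffered water and stirred 24 h before the concentration is measured.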

[7] = Chemical stability in 96% ethanol assessed as parent compound recovery at 23 degC after 3 months; assay type: physicochemical; conditions: read-out: Drug recovery
Procedure, shortened: (§2)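 Compounds bearing the aspartyl aldehyde warhead are held in 96% ethanol at 23 °C and assayed as percent of parent compound recovered. Readings taken after 4 weeks are projected to 12 weeks with best-fit kinetic-order equations. Tautomers and potential stereoisomers are counted as parent.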

[8] = Phototoxicity in NHEK assessed as decrease in cell viability after 24 hrs in presence of UV light by neutral red uptake assay; conditions: human
Procedure, shortened: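 Keratinocyte neutral red uptake assay adapted from the OECD 432 3T3 NRU test. Cells are irradiated with a simulated daily UV dose of 6 J/cm², and viability is read after 24 h exposure to compound.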

[9] = Intrinsic clearance in NHEK cells assessed per 10^6 cells; assay type: ADME, cell-based; conditions: human
[10] = Lipophilicity, log D of the compound at pH 6.5 by chromatographic method; assay type: physicochemical; conditions: buffer
Procedure, shortened: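 Chromatographic lipophilicity at pH 6.5, converted to ChromLogD = CHI × 0.0857 − 2.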

Caspase-1 [11] = molecular target: T2, Caspase-1; assay: Inhibition of caspase-1 in human THP1 cells assessed as decrease in LPS-induced IL-1beta secretion after overnight incubation by sandwich immunoassay; assay type: cell-based
[12] = Solubility of the compound in PG/EtOH solution; assay type: physicochemical
[13] = Chemical stability in 96% ethanol assessed as parent compound recovery at 23 degC after 84 days; assay type: physicochemical; conditions: read-out: Drug recovery; procedure, shortened: as §2

Row | SMILES | IC50 (Caspase-1 [2]; read-out: pIC50 (converted)) | IC50 (Caspase-1 [3]) | solubility at 24 h [6] | chromatographic logD [10] | IC50 (Caspase-1 [11]) | also measured
1 | O=C1C[C@H](NC(=O)[C@@H]2CC[C@@H]3CCCC[C@H](NC(=O)c4nccc5ccccc45)C(=O)N32)C(O)O1 (some centres undefined) |  |  |  |  |  | pseudo-irreversible inhibition (qualitative call) (Caspase-1 (Homo sapiens) [1]): Active
2 | C[C@@H](C(=O)N[C@H]1CC(=O)OC1O)N1C(=O)CC(NC(=O)c2ccc3ccccc3c2)C1=O (some centres undefined) | 1000 to 10000 nM | 1260 to 10000 nM |  |  |  | 
3 | CC(C(=O)N[C@H]1CC(=O)OC1O)n1c(=O)c(NC(=O)c2ccc3ccccc3c2)cn(C)c1=O (some centres undefined) | 501 nM | 7940 nM |  |  |  | reversible inhibition call (jump dilution) (Caspase-1 (Homo sapiens) [4]): Active
4 | CC(C)[C@H](NC(=O)c1ccc2ccccc2c1)c1ccc(C(=O)N[C@H]2CC(=O)OC2O)cn1 (some centres undefined) | 1260 nM | > 10000 nM |  |  |  | 
5 | CCC(C(=O)N[C@H]1CC(=O)OC1O)n1c(=O)c(NC(=O)c2ncc(Nc3ccc4ccccc4c3)cc2C)cn(C(C)C)c1=O (some centres undefined) |  |  | 2 µM (≈ 1.23 µg/mL) | 4.5 | 200 nM | CL [5]: 2 uL/min/mg protein; remaining at 2191.5 h [7]: 100%; Activity [8]: Toxic; CL [9]: 7.7 uL/min/10^6 cells; solubility [12]: 49000 µM (≈ 30100 µg/mL)
6 | CC(C)N(NC(=O)c1ccc2ccccc2c1)C(=O)C1CNC[C@H]1C(=O)N[C@H]1CC(=O)OC1O (some centres undefined) | 251 to 10000 nM | 1580 to 10000 nM |  |  |  | 
7 | CC(C)N(NC(=O)c1ccc2ccccc2c1)C(=O)[C@@H]1CCCC[C@H]1C(=O)N[C@H]1CC(=O)OC1O (some centres undefined) |  |  |  |  |  | reversible inhibition call (jump dilution) (Caspase-1 (Homo sapiens) [4]): Active
8 | C[C@@H](C(=O)N[C@H]1CC(=O)OC1O)N1C(=O)CCC(NC(=O)c2ccc3ccccc3c2)C1=O (some centres undefined) | 1000 to 10000 nM | 1260 to 10000 nM |  |  |  | 
9 | CC(C)N(NC(=O)c1ccc2ccccc2c1)C(=O)C1CCC[C@H]1C(=O)N[C@H]1CC(=O)OC1O (some centres undefined) | 251 to 10000 nM | 1580 to 10000 nM |  |  |  | 
10 | CC(C)n1cc(NC(=O)c2ccc(Nc3cnc4ccccc4n3)cc2)c(=O)n(C2(C(=O)N[C@H]3CC(=O)OC3O)CC2)c1=O (some centres undefined) |  |  | 87 µM (≈ 52.2 µg/mL) | 2.4 | 27 nM | IC50 (Caspase-1 [2]; read-out: IC50): 4.7 nM; solubility [12]: 25000 µM (≈ 15000 µg/mL)
11 | CC(C)N(NC(=O)c1nccc2ccccc12)C(=O)[C@@H]1CCCC[C@H]1C(=O)N[C@H]1CC(=O)OC1O (some centres undefined) |  |  |  |  |  | reversible inhibition call (jump dilution) (Caspase-1 (Homo sapiens) [4]): Active
12 | CC(C)n1cc(NC(=O)c2ccc(Nc3ccc4ccccc4c3)cc2)c(=O)n(CC(=O)N[C@H]2CC(=O)OC2O)c1=O (some centres undefined) |  |  | 52 µM (≈ 29.7 µg/mL) | 3.2 | 140 nM | CL [5]: < 0.82 uL/min/mg protein; remaining at 2191.5 h [7]: 82%; IC50 (Caspase-1 [2]; read-out: IC50): 21 nM; Activity [8]: Toxic; solubility [12]: 36000 µM (≈ 20600 µg/mL)
13 | Cc1cc(Nc2ccc3ccccc3c2)ccc1C(=O)Nc1cn(C(C)C)c(=O)n(C2(C(=O)N[C@H]3CC(=O)OC(O)C3)CC2)c1=O (some centres undefined) |  |  | 63 µM (≈ 39.4 µg/mL) | 3.4 | 360 nM | remaining at 2016 h [13]: 88%; CL [5]: 3.5 uL/min/mg protein; Activity [8]: Non-Toxic
14 | CC(C)[C@H](NC(=O)[C@H](Cc1ccc(O)cc1)NC(=O)OCc1ccccc1)C(=O)N[C@@H](C)C(=O)N[C@@H](CC(=O)O)C(=O)CF |  |  |  |  |  | pseudo-irreversible inhibition (qualitative call) (Caspase-1 (Homo sapiens) [1]): Active
15 | C[C@@H](C(=O)N[C@H]1CC(=O)OC1O)N1C(=O)C[C@H](NC(=O)c2ccc3ccccc3c2)C1=O (some centres undefined) |  |  |  |  |  | pseudo-irreversible inhibition (qualitative call) (Caspase-1 (Homo sapiens) [1]): Active
16 | CC(C(=O)N[C@H]1CC(=O)OC1O)n1c(=O)c(NC(=O)c2ccc(Nc3cnc4ccccc4n3)cc2)cn(C)c1=O (some centres undefined) |  | 31.6 nM | 96 µM (≈ 53.7 µg/mL) | 1.9 | 48 nM | IC50 (Caspase-1 [2]; read-out: IC50): 5.6 nM; solubility [12]: 890 µM (≈ 498 µg/mL)
17 | CC(C)N(NC(=O)c1cccc(Oc2ccccc2)c1)C(=O)[C@@H]1CCCC[C@H]1C(=O)N[C@H]1CC(=O)OC1O (some centres undefined) |  |  |  |  |  | reversible inhibition call (jump dilution) (Caspase-1 (Homo sapiens) [4]): Active
18 | C[C@@H](C(=O)N[C@H]1CC(=O)O[C@@H]1O)N1C(=O)CCC(NC(=O)c2ccc3ccccc3c2)C1=O (some centres undefined) |  |  |  |  |  | pseudo-irreversible inhibition (qualitative call) (Caspase-1 (Homo sapiens) [1]): Active
19 | CC(C)[C@H](NC(=O)c1ccc2ccccc2c1)C(=O)N1C2CCC(O)(CC2)C1C(=O)N[C@H]1CC(=O)OC1O (some centres undefined) | 15.8 nM | 100 nM |  |  |  | 

Further lines, with some results ahead:

Row | IC50 (Caspase-1 [2]; read-out: pIC50 (converted)) | IC50 (Caspase-1 [3]) | solubility at 24 h [6] | chromatographic logD [10] | IC50 (Caspase-1 [11]) | SMILES | also measured
20 | 5010 nM | > 10000 nM |  |  |  | O=C1C[C@H](NC(=O)[C@@H]2C[C@@H]3CN2C(=O)[C@@H](NC(=O)c2ccc4ccccc4c2)CCCCO3)C(O)O1 (some centres undefined) | 
21 |  |  | 8.3 µM (≈ 4.76 µg/mL) | 2.3 | 53 nM | CC(C)n1cc(NC(=O)c2ccc(Nc3cnc4ccccc4n3)cc2)c(=O)n(CC(=O)N[C@H]2CC(=O)OC2O)c1=O (some centres undefined) | IC50 (Caspase-1 [2]; read-out: IC50): 3 nM; solubility [12]: 5200 µM (≈ 2980 µg/mL)
22 |  |  | 42 µM (≈ 26.4 µg/mL) | 3.8 | 210 nM | CCC(C(=O)N[C@H]1CC(=O)OC(O)C1)n1c(=O)c(NC(=O)c2ccc(Nc3ccc4ccccc4c3)cc2C)cn(C(C)C)c1=O (some centres undefined) | CL [5]: 2.9 uL/min/mg protein; remaining at 2191.5 h [7]: 84%; CL [9]: 13 uL/min/10^6 cells
23 |  |  | 72 µM (≈ 42.2 µg/mL) | 3.5 | 66 nM | Cc1cc(Nc2ccc3ccccc3c2)ccc1C(=O)Nc1cn(C(C)C)c(=O)n(CC(=O)N[C@H]2CC(=O)OC2O)c1=O (some centres undefined) | remaining at 2191.5 h [7]: 85%; CL [9]: 3.9 uL/min/10^6 cells; solubility [12]: 51000 µM (≈ 29900 µg/mL)
24 | 1000 to 10000 nM | 1260 to 10000 nM |  |  |  | C[C@@H](C(=O)N[C@H]1CC(=O)OC1O)N1C(=O)NC(NC(=O)c2ccc3ccccc3c2)C1=O (some centres undefined) | 
25 |  |  | 86 µM (≈ 50.5 µg/mL) | 2.4 | 50 nM | CC(C)n1cc(NC(=O)c2ccc(Nc3cnc4ccccc4n3)cc2)c(=O)n(C(C)C(=O)N[C@H]2CC(=O)OC2O)c1=O (some centres undefined) | IC50 (Caspase-1 [2]; read-out: IC50): 5.6 nM; solubility [12]: 11000 µM (≈ 6460 µg/mL)
26 |  |  |  | 4 | 76 nM | CCC(C(=O)N[C@H]1CC(=O)OC1O)n1c(=O)c(NC(=O)c2ccc(Nc3ccc4ccccc4c3)cc2C)cn(C(C)C)c1=O (some centres undefined) | remaining at 2191.5 h [7]: 72%
27 |  |  | 66 µM (≈ 39.4 µg/mL) | 3.5 | 23 nM | CC(C)n1cc(NC(=O)c2ccc(Nc3ccc4ccccc4c3)cc2)c(=O)n(C2(C(=O)N[C@H]3CC(=O)OC3O)CC2)c1=O (some centres undefined) | CL [5]: < 0.82 uL/min/mg protein; remaining at 2191.5 h [7]: 99%; CL [9]: 2.1 uL/min/10^6 cells; solubility [12]: 31000 µM (≈ 18500 µg/mL)
28 | 251 to 10000 nM | 1580 to 10000 nM |  |  |  | CC(C)N(NC(=O)c1ccc2ccccc2c1)C(=O)C1CCCC[C@H]1C(=O)N[C@H]1CC(=O)OC1O (some centres undefined) | 
29 | 39.8 nM |  |  |  |  | Cc1cnc(Nc2ccc(C(=O)Nc3cn(C)c(=O)n(C(C)C(=O)N[C@H]4CC(=O)OC4O)c3=O)cc2)cn1 (some centres undefined) | 
